IC50 and activity data for 8 molecules are collected here from ChEMBL document CHEMBL3286301, “Solving time-dependent CYP3A4 inhibition for a series of indole-phenylacetic acid dual antagonists of the PGD(2) receptors CRTH2 and DP” (Bioorg Med Chem Lett, 2014).

For orientation: IC50 means the midpoint of a concentration-inhibition curve.

The target of data set [1] is T1, Prostaglandin D2 receptor 2 (Homo sapiens, UniProt Q9Y5Y4).
T1 sequence (Q9Y5Y4 whole entry): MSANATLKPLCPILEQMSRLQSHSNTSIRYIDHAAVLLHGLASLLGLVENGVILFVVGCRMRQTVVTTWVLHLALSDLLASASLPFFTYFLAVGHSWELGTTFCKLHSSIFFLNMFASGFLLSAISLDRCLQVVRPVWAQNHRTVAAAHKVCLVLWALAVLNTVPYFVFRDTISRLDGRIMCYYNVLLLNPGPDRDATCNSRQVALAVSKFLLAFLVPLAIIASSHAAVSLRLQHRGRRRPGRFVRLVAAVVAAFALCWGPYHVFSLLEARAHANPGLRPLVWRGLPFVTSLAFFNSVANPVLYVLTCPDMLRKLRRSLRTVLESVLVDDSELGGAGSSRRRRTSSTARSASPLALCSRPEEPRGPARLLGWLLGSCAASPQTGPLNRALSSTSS
As to the kind of experiment: Displacement of [3H]-PGD2 from human CRTH2 expressed in HEK293 cells in buffer solution with 0.5% bovine serum albumin by scintillation counting. Format: cell-based. Summed up:
(§1)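 Radioligand binding: displacement of ³H-PGD2 from receptor expressed on HEK 293 cells. Run either in buffer with 0.5% bovine serum albumin or in 50% human plasma. IC50 values are the average of at least two experiments.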
For orientation: Displacement assays read how much labelled ligand stays bound in the presence of the test substance.

Data set [2] has as its target T2, Prostaglandin D2 receptor (Homo sapiens, UniProt Q13258).
T2 sequence (Q13258 whole entry): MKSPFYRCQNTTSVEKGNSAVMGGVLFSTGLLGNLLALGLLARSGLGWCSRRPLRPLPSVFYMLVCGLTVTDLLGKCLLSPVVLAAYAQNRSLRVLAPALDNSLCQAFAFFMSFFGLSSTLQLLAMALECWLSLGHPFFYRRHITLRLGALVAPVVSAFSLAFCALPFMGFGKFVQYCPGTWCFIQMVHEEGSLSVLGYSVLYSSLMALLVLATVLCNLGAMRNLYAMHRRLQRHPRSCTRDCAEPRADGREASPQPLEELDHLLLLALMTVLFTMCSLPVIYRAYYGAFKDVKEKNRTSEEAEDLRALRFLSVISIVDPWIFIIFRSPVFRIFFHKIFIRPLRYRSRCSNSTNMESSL
Kind of data set: Displacement of [3H]-PGD2 from human DP receptor expressed in HEK293 cells in buffer solution with 0.5% bovine serum albumin by scintillation counting. It counts as cell-based. Summed up:
as §1

For another data set, the target named is CYP3A4 (Homo sapiens, UniProt P08684). Kind of data set: Time dependent inhibition of human liver microsome CYP3A4 activity assessed as percentage remaining activity by measuring 6-beta-OH-testosterone formation at 15 uM for 15 mins using 200 uM testosterone as a substrate by LC/MS/MS analysis. It counts as ADME. Particulars: liver microsomes, probe testosterone, read-out: Activity. In outline: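 Pooled human liver microsomes (1.0 mg/mL) in 100 mM potassium phosphate, pH 7.4, preincubated with compound (15 µM) and 1 mM NADPH for 15 min. Then diluted 1:10 into a secondary incubation with 200 µM testosterone (saturating) plus 1 mM NADPH for 20 min. Stopped with acetonitrile containing deuterated internal standard. 6β-OH-testosterone measured by LC/MS/MS; % remaining activity reported. Average of at least two experiments.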
(Liver microsomes are vesicles of endoplasmic reticulum, rich in cytochrome P450 enzymes.)

The target of data set [3] is T2, Prostaglandin D2 receptor. Kind of data set: Displacement of [3H]-PGD2 from human DP receptor expressed in HEK293 cells in presence of 50% human plasma by scintillation counting. Format: cell-based. In outline:
as §1

Data set [4] addresses T1, Prostaglandin D2 receptor 2. As to the kind of experiment: Displacement of [3H]-PGD2 from human CRTH2 expressed in HEK293 cells in presence of 50% human plasma by scintillation counting. It counts as cell-based. Summed up: as §1

Chain of CYP3A4 (P08684 whole entry): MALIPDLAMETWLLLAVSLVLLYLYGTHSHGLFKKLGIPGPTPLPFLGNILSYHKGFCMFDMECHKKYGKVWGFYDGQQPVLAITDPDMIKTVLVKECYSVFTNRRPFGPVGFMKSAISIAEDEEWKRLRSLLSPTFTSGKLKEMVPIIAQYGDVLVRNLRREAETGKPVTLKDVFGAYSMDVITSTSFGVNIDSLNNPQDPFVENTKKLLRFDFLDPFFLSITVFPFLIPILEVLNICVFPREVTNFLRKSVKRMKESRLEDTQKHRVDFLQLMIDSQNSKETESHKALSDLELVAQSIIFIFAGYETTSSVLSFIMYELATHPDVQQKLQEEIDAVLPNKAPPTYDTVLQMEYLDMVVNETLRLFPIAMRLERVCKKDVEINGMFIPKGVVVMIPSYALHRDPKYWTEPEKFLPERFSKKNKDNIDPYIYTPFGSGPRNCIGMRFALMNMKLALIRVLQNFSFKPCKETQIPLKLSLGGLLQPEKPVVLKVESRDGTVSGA

With `COc1cc(CC(=O)O)ccc1Oc1ccc2[nH]c(C)c(Cl)c2c1NS(=O)(=O)c1ccc(Cl)cc1Cl`, the IC50 stood at 220 nM in data set [1] and 1100 nM in data set [2]. The activity at 0.25 h, 15 µM at CYP3A4 is 87%.
In the case of `COc1cc(CC(=O)O)ccc1Oc1ccc2[nH]c(C(C)(C)C)cc2c1NS(=O)(=O)c1ccc(Cl)cc1Cl`, the values for the concentration for half-maximal inhibition (IC50) in data set [1] and in data set [2] were 32 nM and 8400 nM, respectively. In addition, the activity at 0.25 h, 15 µM at CYP3A4 came to 81%.
On to `CCCc1cc2c(NS(=O)(=O)c3ccc(Cl)cc3Cl)c(Oc3ccc(CC(=O)O)cc3OC)ccc2[nH]1`, for which the IC50 in data set [1] was found to be 57 nM; in data set [2], 45 nM; in data set [3] it was 130 nM; in data set [4], 110 nM. Further, the activity at 0.25 h, 15 µM at CYP3A4 was found to be 79%.
On the same counts, the results for `COc1cc(CC(=O)O)ccc1Oc1ccc2c(c1NS(=O)(=O)c1ccc(Cl)cc1Cl)CC(=O)N2` are 3 nM, 17 nM, 1300 nM, 31 nM and 103%.
On the same counts, the results for `COc1cc(CC(=O)O)ccc1Oc1ccc2c(cc(C)n2C)c1NS(=O)(=O)c1ccc(Cl)cc1Cl` are 22 nM, 27 nM, 76 nM, 56 nM and 28%.
For `COc1cc(CC(=O)O)ccc1Oc1ccc2[nH]c(C#N)cc2c1NS(=O)(=O)c1ccc(Cl)cc1Cl`, in that order: 27 nM, 82 nM, 130 nM, 130 nM and 73%.
In the case of `COc1cc(CC(=O)O)ccc1Oc1ccc2[nH]c(CC(C)C)cc2c1NS(=O)(=O)c1ccc(Cl)cc1Cl`, the IC50 was determined as 32 nM in data set [1], 62 nM in data set [2], 110 nM in data set [3] and 48 nM in data set [4]. The activity at 0.25 h, 15 µM at CYP3A4 was determined as 38%.
On the same counts, the results for `COc1cc(CC(=O)O)ccc1Oc1ccc2[nH]c(C3CC3)cc2c1NS(=O)(=O)c1ccc(Cl)cc1Cl` are 8 nM, 74 nM, 350 nM, 25 nM and 41%.
